Data from article PMC7616937 (Chemical communications (Cambridge, England), 2019).
Peptide text beside a SMILES is read from it.

How the values were obtained:
[1] = Kinetics of fiber formation by TEM imaging; type: physicochemical; settings: Fig. 2a, b
[2] = Kinetics of fibrillation by Thioflavin T; type: physicochemical; settings: Fig. 3g
Method in brief: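 Peptide fibrillation was tracked by Thioflavin T fluorescence, either with peptide alone or with lipid vesicles mimicking mammalian plasma membranes. The vesicles were made of 1,2-dioleoyl-sn-glycero-3-phosphocholine (DOPC), cholesterol and sphingomyelin.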

neuronal dysfunction = settings: observation from the literature, no reference printed at b17; compare b4, ref 7a; cited from earlier work

ThT fluorescence during kinetic measurement ([2]; peptide only, without lipid vesicles, followed for 96 hours)	effect of addition of lipid vesicles on ThT fluorescence / fibrillation ([2]; with DOPC/Chol/Sph lipid vesicles)	Compound	time to mature fibers / completion of self-assembly [1]	toxicity (neuronal dysfunction)
dramatic increase in fluorescence	inhibition of the fibrillation process	CC(=O)N[C@@H](CCCCN)C(=O)N[C@@H](CC(C)C)C(=O)N[C@H](C(=O)N[C@@H](Cc1ccccc1)C(=O)N[C@@H](Cc1ccccc1)C(=O)N[C@@H](C)C(=O)N[C@@H](CCC(=O)O)C(N)=O)C(C)C [Aβ(16-22), Ac-KLVFFAE-NH2] (Ac-KLVFFAE-NH2)	four to seven days	–
–	–	Aβ(1-42): full length Aβ peptide	–	high toxicity
